35 compounds from ChEMBL document CHEMBL5357042, “Discovery of imidazo[1,2-b]pyridazine-containing TAK1 kinase inhibitors with excellent activities against multiple myeloma” (RSC Med Chem, 2024) can be followed below.

For orientation: inhibition means the drop in the measured response relative to a control, in per cent. The term GI50 denotes the concentration at which growth is held to half of that of the control. One may read the IC50 as the point on the concentration scale where inhibition reaches its midpoint.

Assay [1] has as its target T1, Mitogen-activated protein kinase kinase kinase 7 (Homo sapiens) (UniProt O43318).
T1 sequence (whole entry): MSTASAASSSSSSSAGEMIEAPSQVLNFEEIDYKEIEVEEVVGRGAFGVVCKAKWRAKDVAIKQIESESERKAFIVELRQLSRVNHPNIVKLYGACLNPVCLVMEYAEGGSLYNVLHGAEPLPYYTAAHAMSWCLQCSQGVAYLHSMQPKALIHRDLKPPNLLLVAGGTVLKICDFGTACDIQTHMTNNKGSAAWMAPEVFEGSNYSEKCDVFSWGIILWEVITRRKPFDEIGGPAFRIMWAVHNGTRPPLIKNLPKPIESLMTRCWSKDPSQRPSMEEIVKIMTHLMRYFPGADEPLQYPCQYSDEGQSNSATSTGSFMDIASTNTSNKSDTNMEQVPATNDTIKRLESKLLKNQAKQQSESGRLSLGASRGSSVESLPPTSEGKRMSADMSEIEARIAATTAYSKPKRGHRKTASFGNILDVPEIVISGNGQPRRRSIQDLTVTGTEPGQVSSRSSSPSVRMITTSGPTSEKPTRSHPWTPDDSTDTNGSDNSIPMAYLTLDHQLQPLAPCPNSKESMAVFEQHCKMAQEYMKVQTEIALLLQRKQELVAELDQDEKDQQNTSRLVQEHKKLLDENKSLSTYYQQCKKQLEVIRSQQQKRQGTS
The experiment in a line: Inhibition of TAK1 (unknown origin) at 500 nM by ADP-Glo kinase assay. In general terms: ADP-Glo first removes unused ATP, then detects ADP through luciferase.

Assay [2] deals with T1, Mitogen-activated protein kinase kinase kinase 7 (Homo sapiens). The experiment in a line: Inhibition of TAK1 (unknown origin) at 100 nM by ADP-Glo kinase assay.
For assay [3] the target is unchanged. The experiment in a line: Inhibition of TAK1 (unknown origin) at 20 nM by ADP-Glo kinase assay.
Assay [4] relates to MPC-11. The experiment in a line: Cytotoxicity against mouse MPC-11 cells assessed as reduction in cell viability incubated for 72 hrs by CellTiter-Blue assay. In kind it is functional. The method in brief:
(§1)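 H929 (RPMI, 10% heat-inactivated FBS) or MPC-11 (DMEM, 10% FBS) cells, under 10 passages, 37 °C, 5% CO₂; 4–5 × 10³ cells/well seeded, 24 h, then compound at various concentrations for 72 h. CellTiter-Blue added for 3 h, fluorescence ex/em 560/590 nm. Normalized to DMSO-treated cells; triplicate, mean and standard deviation.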
Background: Resazurin is reduced to fluorescent resorufin, in cell work by metabolically active cells.

The test system of a further assay is NCI-H929. The experiment in a line: Cytotoxicity against human NCI-H929 cells assessed as reduction in cell viability incubated for 72 hrs by CellTiter-Blue assay. The assay is classed as functional. The method in brief:
as §1

Assay [5] has as its system MPC-11. The experiment in a line: Cytotoxicity against mouse MPC-11 cells assessed as reduction in cell viability at 0.2 to 1 uM to incubated for 72 hrs by CellTiter-Blue assay. The assay is classed as functional, cell-based. The following applies: dose 0.2-1 µM. The method in brief: as §1
The target of assay [6] is Mitogen-activated protein kinase kinase kinase 7 (Homo sapiens, UniProt O43318). The experiment in a line: Inhibition of human TAK1 using casein as substrate in presence of [gamma-33P]-ATP by radiometric hotspot kinase assay.
Assay [7] concerns the target Mitogen-activated protein kinase kinase kinase 7 (Mus musculus) (UniProt Q62073). The experiment in a line: Inhibition of TAK1 in mouse MPC-11 cells assessed as reduction in TAK1 phosphorylation at Ser412 residue at 0.1 to 0.5 uM incubated for 48 hrs by Western blot analysis. The assay is classed as cell-based. The following applies: dose 0.1-0.5 µM. The method in brief:
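MPC-11 cells (0.5–1 × 10⁶/well) seeded, treated after 24 h for 48 h; DMSO control. BCA protein quantitation, 10% SDS-PAGE, PVDF; pTAK1, TAK1, β-actin antibodies overnight 4 °C, HRP secondaries 2 h 24 °C, chemiluminescence. Bands quantified relative to actin; duplicates, mean and standard deviation.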

In assay [8] the test system is MPC-11. The experiment in a line: Cytotoxicity against mouse MPC-11 cells assessed as reduction in cell viability at 200 nM incubated for 72 hrs by CellTiter-Blue assay. In kind it is functional. The essentials:
as §1

Calls of active or inactive are those of the source. The rule behind the calls is not given here. Bounds are passed on as bounds.

Mitogen-activated protein kinase kinase kinase 7 (Mus musculus), sequence (Q62073 whole entry): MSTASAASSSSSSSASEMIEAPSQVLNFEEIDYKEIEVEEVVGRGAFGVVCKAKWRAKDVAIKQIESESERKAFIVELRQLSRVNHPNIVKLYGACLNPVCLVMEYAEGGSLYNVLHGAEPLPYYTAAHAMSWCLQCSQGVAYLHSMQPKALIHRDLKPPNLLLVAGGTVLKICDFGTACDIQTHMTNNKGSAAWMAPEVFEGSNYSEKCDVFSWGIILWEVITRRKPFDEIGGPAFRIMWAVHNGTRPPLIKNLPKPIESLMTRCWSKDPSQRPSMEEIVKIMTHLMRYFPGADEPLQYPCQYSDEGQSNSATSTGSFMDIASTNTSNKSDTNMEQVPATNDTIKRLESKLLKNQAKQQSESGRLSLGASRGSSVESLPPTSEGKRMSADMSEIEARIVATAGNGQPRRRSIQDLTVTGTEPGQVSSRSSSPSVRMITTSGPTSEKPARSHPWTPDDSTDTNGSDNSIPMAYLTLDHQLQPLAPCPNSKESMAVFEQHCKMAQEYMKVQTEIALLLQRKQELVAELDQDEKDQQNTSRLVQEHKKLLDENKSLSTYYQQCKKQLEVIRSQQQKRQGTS

In [1], `C[C@@H]1CN(c2ccc3ncc(-c4ccc(C#N)cc4)n3n2)C[C@H](C)O1` returned an inhibition of less than 50%.

Consider `CNC(=O)c1ccc(-c2cnc3ccc(N4C[C@@H](C)O[C@@H](C)C4)nn23)cc1`, for which the inhibition in [1] was less than 50%.

The compound `C[C@@H]1CN(c2ccc3ncc(-c4ccc(Cl)cc4)n3n2)C[C@H](C)O1` showed an inhibition in assay [1] of less than 50%.

As to `Cc1n[nH]c2ccc(-c3cnc4ccc(N5C[C@@H]6C[C@H]5CO6)nn34)cc12`, the inhibition in assay [1], in assay [2] and in assay [3] was greater than 50% each time. The GI50 came out at 101 nM in the assay on MPC-11 [4] and 45 nM with NCI-H929. Also, in the assay with MPC-11 [5], the result was Active.

For the compound `CCCn1/c(=N/C(=O)c2cccc(C(N)=O)c2)[nH]c2ccccc21`, the IC50 in assay [6] was 187 nM. Besides, the GI50 came to 8500 nM in the assay on MPC-11 [4] and 51000 nM in the assay with NCI-H929.

`C[C@@H]1CN(c2ccc3ncc(-c4cccc(C#N)c4)n3n2)C[C@H](C)O1`: the inhibition in assay [1] was less than 50%.

With `C[C@@H]1CN(c2ccc3ncc(-c4ccc5[nH]ncc5c4)n3n2)C[C@H](C)O1`, the inhibition in assay [1] and in [2] was greater than 50% throughout.

As to `Cc1n[nH]c2ccc(-c3cnc4ccc(N5CCOCC5)nn34)cc12`, the figures for the inhibition in [1] and in assay [2] were greater than 50% and 91%, respectively.

The compound `C[C@@H]1CN(c2ccc3ncc(-c4ccc(S(N)(=O)=O)cc4)n3n2)C[C@H](C)O1` displayed an inhibition in assay [1] of less than 50%.

In turn, `C[C@@H]1CN(c2ccc3ncc(-c4ccc5c(c4)CC(=O)N5)n3n2)C[C@H](C)O1` showed an inhibition in assay [1] of less than 50%.

Turning to `Cc1n[nH]c2ccc(-c3cnc4ccc(N5C[C@@H](C)O[C@H](C)C5)nn34)cc12`, the inhibition in assay [1], in assay [2] and in [3] was greater than 50% in each case. Further, in the assay on MPC-11 [5], the result was Active.

In the case of `C[C@@H]1CN(c2ccc3ncc(-c4ccc(C(N)=O)cc4)n3n2)C[C@H](C)O1`, the results for the inhibition in assay [1] and in [2] were 74% and less than 50%, respectively.

`Cc1n[nH]c2ccc(-c3cnc4ccc(N5CCOC(C)(C)C5)nn34)cc12`: the inhibition in [1] is 100%; in [2] it was greater than 50%; in [3], greater than 50%. In addition, the results for the GI50 with MPC-11 [4] and in the assay on NCI-H929 were 126 nM and 24 nM, respectively. Further, the result in the assay on MPC-11 [5] was Active.

In the case of `Cc1n[nH]c2ccc(-c3cnc4ccc(N5C[C@@H](C)O[C@@H](C)C5)nn34)cc12`, the inhibition is 100% in [1], 95% in assay [2] and greater than 50% in [3]. The GI50 in the assay on MPC-11 [4] is 72 nM; in the assay on NCI-H929, 87 nM. In addition, the inhibition result in assay [7] was “Active”.

As to `Cc1n[nH]c2ccc(-c3cnc4ccc(N5CCO[C@H](C)C5)nn34)cc12`, the inhibition in assay [1], in [2] and in assay [3] was greater than 50% throughout. The inhibition at 0.2 µM in the assay with MPC-11 [8] is roughly 50%. Moreover, the result in the assay on MPC-11 [5] was Active.

As to `CCc1n[nH]c2ccc(-c3cnc4ccc(N5C[C@@H](C)O[C@@H](C)C5)nn34)cc12`, the inhibition in assay [1] is 100%; in [2], greater than 50%; in assay [3], greater than 50%. In addition, the GI50 with MPC-11 [4] came out at 94 nM; in the assay with NCI-H929, 30 nM.

As to `C[C@@H]1CN(c2ccc3ncc(-c4ccc5cnn(C)c5c4)n3n2)C[C@H](C)O1`, the inhibition in assay [1] and in [2] was greater than 50% throughout.

For the compound `Cc1nc2ccc(N3C[C@@H](C)O[C@@H](C)C3)nn2c1-c1ccc2[nH]nc(C)c2c1`, the inhibition in assay [1] is less than 50%.

Regarding `Cc1n[nH]c2ccc(-c3cnc4ccc(N5CC6CCC(C5)O6)nn34)cc12`, the inhibition in assay [1], in assay [2] and in assay [3] was greater than 50% in each case. The GI50 with MPC-11 [4] came to 131 nM; in the assay with NCI-H929, 33 nM. Also, the outcome with MPC-11 [5] was Active.

In the case of `C[C@@H]1CN(c2ccc3ncc(-c4ccccc4)n3n2)C[C@H](C)O1`, the inhibition in assay [1] was less than 50%.

On to `C[C@@H]1CN(c2ccc3ncc(-c4cccc(S(C)(=O)=O)c4)n3n2)C[C@H](C)O1`, for which the inhibition in assay [1] is less than 50%.

`C[C@@H]1CN(c2ccc3ncc(-c4ccncc4)n3n2)C[C@H](C)O1`: the inhibition in assay [1] was less than 50%.

Turning to `COCCN1CCN(c2ccc3ncc(-c4ccc5[nH]nc(C)c5c4)n3n2)CC1`, the values for the inhibition in assay [1] and in assay [2] were greater than 50% and 46%, respectively.

In assay [1], `C[C@@H]1CN(c2ccc3ncc(-c4cccc5[nH]ncc45)n3n2)C[C@H](C)O1` returned an inhibition of less than 50%.

In turn, `C[C@@H]1CN(c2ccc3ncc(-c4ccc(OC(F)(F)F)cc4)n3n2)C[C@H](C)O1` returned an inhibition in assay [1] of less than 50%.

Consider `Cc1n[nH]c2ccc(-c3cnc4cccnn34)cc12`, for which, in assay [2], the inhibition came out at 26%.

`C[C@@H]1CN(c2ccc3ncc(-c4ccc(C(F)(F)F)cc4)n3n2)C[C@H](C)O1`: the inhibition in [1] is less than 50%.

Turning to `C[C@@H]1CN(c2ccc3ncc(-c4ccc(F)cc4)n3n2)C[C@H](C)O1`, the inhibition in assay [1] was less than 50%.

Compound `C[C@@H]1CN(c2ccc3ncc(-c4ccc(CC#N)cc4)n3n2)C[C@H](C)O1` registered an inhibition in [1] of less than 50%.

`C[C@@H]1CN(c2ccc3ncc(-c4ccc5c(cnn5C)c4)n3n2)C[C@H](C)O1`: the inhibition in assay [1] was less than 50%.

`C[C@@H]1CN(c2ccc3ncc(-c4cccnc4)n3n2)C[C@H](C)O1` yielded an inhibition in assay [1] of less than 50%.

For the compound `Cc1n[nH]c2ccc(-c3cnc4ccc(N5C[C@H]6C[C@@H]5CO6)nn34)cc12`, the inhibition in assay [1], in [2] and in assay [3] was greater than 50% each time. Further, the GI50 was determined as 155 nM in the assay with MPC-11 [4] and 71 nM in the assay with NCI-H929. Moreover, the outcome with MPC-11 [5] was Active.

The compound `C[C@@H]1CN(c2ccc3ncc(-c4ccc(F)c(C#N)c4)n3n2)C[C@H](C)O1` had an inhibition in assay [1] of less than 50%.

For the compound `C[C@@H]1CN(c2ccc3ncc(-c4ccc5cn[nH]c5c4)n3n2)C[C@H](C)O1`, the inhibition in [1] and in assay [2] was greater than 50% in each case.

As to `Cc1n[nH]c2ccc(-c3cnc4ccc(N5CCO[C@@H](C)C5)nn34)cc12`, the inhibition in assay [1] was 100%; in [2], greater than 50%; in [3] it was greater than 50%. Also, the inhibition entry in the assay on MPC-11 [8] was “inactive”. Further, the outcome in the assay with MPC-11 [5] was inactive.
